Source: PMC5199138 (Cancer chemotherapy and pharmacology, 2016)
“Also recorded” adds a separate entry of the source.

What was measured:
Top1 [1] = target: T1, Top1 (Homo sapiens, UniProt P11387); assay: Top1 levels in paired tumor biopsies; type: in vivo; conditions: of the 8 patients on the daily schedule
T1 sequence (P11387 1-765): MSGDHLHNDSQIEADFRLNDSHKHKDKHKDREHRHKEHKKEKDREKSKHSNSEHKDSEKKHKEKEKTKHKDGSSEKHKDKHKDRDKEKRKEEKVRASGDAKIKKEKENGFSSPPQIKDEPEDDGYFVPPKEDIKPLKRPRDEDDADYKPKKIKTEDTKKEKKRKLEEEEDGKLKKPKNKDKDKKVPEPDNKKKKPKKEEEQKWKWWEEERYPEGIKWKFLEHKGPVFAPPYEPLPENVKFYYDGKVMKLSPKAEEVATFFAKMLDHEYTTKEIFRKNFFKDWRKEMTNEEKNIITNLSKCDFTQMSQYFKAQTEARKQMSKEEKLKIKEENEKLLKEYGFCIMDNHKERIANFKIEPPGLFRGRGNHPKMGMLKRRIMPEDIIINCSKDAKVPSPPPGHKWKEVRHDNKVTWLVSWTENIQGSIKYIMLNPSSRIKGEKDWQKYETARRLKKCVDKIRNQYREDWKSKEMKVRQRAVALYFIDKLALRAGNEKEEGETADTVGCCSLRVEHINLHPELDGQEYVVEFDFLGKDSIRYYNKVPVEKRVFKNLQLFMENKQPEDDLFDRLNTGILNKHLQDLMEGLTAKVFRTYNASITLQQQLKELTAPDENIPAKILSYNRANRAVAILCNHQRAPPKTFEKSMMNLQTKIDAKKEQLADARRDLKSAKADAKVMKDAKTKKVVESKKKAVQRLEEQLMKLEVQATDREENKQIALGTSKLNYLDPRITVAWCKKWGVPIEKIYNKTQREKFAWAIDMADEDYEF
In short: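 Daily schedule: tumor biopsies taken at baseline and 2–4 h after infusion start on cycle 1 day 3. Top1 quantified by validated immunofluorescence assay (pg/μg protein). Pre-dose value had to exceed twice the LLQ to allow detection of a 50% reduction. Reported as percent change from baseline for each patient.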

Top1 [2] = target: T1, Top1; assay: Top1 levels in PBMCs; type: in vivo
In short: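 PBMCs collected in the daily trial before dosing and 4 h after infusion start on cycle 1 days 1 and 3. Top1 measured by validated immunofluorescence assay, expressed as pg/10^7 cells. Reportable only if pre-dose Top1 exceeded twice the LLQ; samples also had to pass assay QC. Result given as percent change from baseline per patient.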

[3] = Plasma and urine pharmacokinetics; type: in vivo, human; conditions: for AUC(0-t) / Cmax / AUC(0-inf) / half-life: human, plasma, intravenous
γH2AX = γH2AX in hair follicles; type: in vivo, human; conditions: 4 patients, daily trial, 4-6 h post-infusion vs pre-infusion; p=0.027, 1-sided
[4] = test system: patients with advanced solid tumors; assay: Phase I trial, daily schedule; type: in vivo
[5] = cited from earlier work
[6] = test system: patients with advanced solid tumors; assay: Phase I trial, weekly schedule; type: in vivo
[7] = weekly trial, Total (N=21), all dose levels, SD of geometric mean in parenthesis
[8] = weekly trial, W1, 60 mg/m^2 over 3 h, N=6, SD of geometric mean in parenthesis
[9] = weekly trial, W2, 90 mg/m^2 over 3 h, N=8, SD of geometric mean in parenthesis
[10] = weekly trial, W3, 135 mg/m^2 over 3 h, N=7, SD of geometric mean in parenthesis

For `COc1cc2c3c(n(CCCN4CCOCC4)c(=O)c2cc1OC)-c1cc2c(cc1C3=O)OCO2` [indotecan], the “Number of patients with significant Top1 decreases in post-treatment biopsies” value (Top1 [1]) was 3, the “Effects of treatment on PBMC Top1 levels” value (Top1 [2]; DL-D2 through DL-D6, 4 h after start of infusion, cycle 1 days 1 and 3) was “inconclusive” and the “Decrease in PBMC Top1 level” value (Top1 [2]; patients #0003 and #0015, post-dose vs baseline) was greater than 70%. For the same molecule, the “Renal excretion 0–24 h” value ([3]; daily trial, D1, 2.5 mg/m^2 over 1 h, N=1) was 0.49% dose, the “Renal excretion 0–24 h” value ([3]; daily trial, D2, 5 mg/m^2 over 1 h, N=3, SD of geometric mean in parenthesis) was 0.48% (0.21%) % dose and the “Renal excretion 0–24 h” value ([3]; daily trial, D3, 10 mg/m^2 over 1 h, N=1) was 0.36% dose. For the same molecule, the “Renal excretion 0–24 h” value ([3]; daily trial, D4, 20 mg/m^2 over 1 h, N=1) was 0.26% dose, the “Renal excretion 0–24 h” value ([3]; daily trial, D5a, 60 mg/m^2 over 1 h, N=6, SD of geometric mean in parenthesis) was 0.18% (0.17%) % dose and the “Renal excretion 0–24 h” value ([3]; daily trial, D6, 80 mg/m^2 over 1 h, N=3, SD of geometric mean in parenthesis) was 0.26% (0.03%) % dose. For the same molecule, the “Renal excretion 0–24 h” value ([3]; daily trial, Total (N=20), all dose levels, SD of geometric mean in parenthesis) was 0.24% (0.17%) % dose, the “Clearance as share of human hepatic blood flow” value ([3]; hepatic blood flow from ref 15) was “approximately 2%” and the AUC(0-t) ([3]; 2.5 mg/m2, AUC0–24, daily trial, D1, 2.5 mg/m^2 over 1 h, N=1) was 547 ng·h/mL. The Cmax ([3]; 2.5 mg/m2, Cmax, daily trial, D1, 2.5 mg/m^2 over 1 h, N=1) was 94.3 ng/mL, the AUC(0-t) ([3]; 5 mg/m2, AUC0–24, daily trial, D2, 5 mg/m^2 over 1 h, N=3, SD of geometric mean in parenthesis) was 1450 ng·h/mL and the Cmax ([3]; 5 mg/m2, Cmax, daily trial, D2, 5 mg/m^2 over 1 h, N=3, SD of geometric mean in parenthesis) was 191 ng/mL. For the same molecule, the AUC(0-inf) ([3]; 60 mg/m2) was 56400 ng·h/mL, the AUC(0-t) ([3]; 60 mg/m2, AUC0–24, daily trial, D5a, 60 mg/m^2 over 1 h, N=6, SD of geometric mean in parenthesis) was 12800 ng·h/mL and the AUC(0-t) ([3]; 60 mg/m2, AUC0–24, weekly trial, W1, 60 mg/m^2 over 3 h, N=6, SD of geometric mean in parenthesis) was 13700 ng·h/mL. It also gave a Cmax ([3]; 60 mg/m2, Cmax, daily trial, D5a, 60 mg/m^2 over 1 h, N=6, SD of geometric mean in parenthesis) of 1610 ng/mL, a Cmax ([3]; 60 mg/m2, Cmax, weekly trial, W1, 60 mg/m^2 over 3 h, N=6, SD of geometric mean in parenthesis) of 1270 ng/mL and a half-life ([3]; 60 mg/m2, t1/2, weekly trial, W1, 60 mg/m^2 over 3 h, N=6, SD of geometric mean in parenthesis) of 89 h. The AUC(0-t) ([3]; 80 mg/m2, AUC0–24, daily trial, D6, 80 mg/m^2 over 1 h, N=3, SD of geometric mean in parenthesis) was 14700 ng·h/mL, the Cmax ([3]; 80 mg/m2, Cmax, daily trial, D6, 80 mg/m^2 over 1 h, N=3, SD of geometric mean in parenthesis) was 1650 ng/mL and the AUC(0-inf) ([3]; 90 mg/m2) was 88600 ng·h/mL. It also gave an AUC(0-t) ([3]; 90 mg/m2, AUC0–24, weekly trial, W2, 90 mg/m^2 over 3 h, N=8, SD of geometric mean in parenthesis) of 18700 ng·h/mL, a Cmax ([3]; 90 mg/m2, Cmax, weekly trial, W2, 90 mg/m^2 over 3 h, N=8, SD of geometric mean in parenthesis) of 1690 ng/mL and a half-life ([3]; 90 mg/m2, t1/2, weekly trial, W2, 90 mg/m^2 over 3 h, N=8, SD of geometric mean in parenthesis) of 74 h. The AUC(0-inf) ([3]; 135 mg/m2) was 70800 ng·h/mL, the AUC(0-t) ([3]; 135 mg/m2, AUC0–24, weekly trial, W3, 135 mg/m^2 over 3 h, N=7, SD of geometric mean in parenthesis) was 21500 ng·h/mL and the Cmax ([3]; 135 mg/m2, Cmax, weekly trial, W3, 135 mg/m^2 over 3 h, N=7, SD of geometric mean in parenthesis) was 1930 ng/mL. For the same molecule, the half-life ([3]; 135 mg/m2, t1/2, weekly trial, W3, 135 mg/m^2 over 3 h, N=7, SD of geometric mean in parenthesis) was 50 h, the “Inter-patient variability, coefficient of variation in drug clearance” value ([3]; in vivo) was 58% and the Clearance ([3]; patients) was 1 L/h/m^2. For the same molecule, the CL [3, 7] was 1.27 (0.74) L/h/m^2, the “Renal excretion 0–24 h” value [3, 7] was 0.19% (0.13%) % dose and the Vss [3, 7] was 109 (69) L/m^2. The CL [3, 8] was 1.06 (0.34) L/h/m^2, the “Renal excretion 0–24 h” value [3, 8] was 0.21% (0.08%) % dose and the Vss [3, 8] was 116 (121) L/m^2. The CL [3, 9] was 1.02 (0.73) L/h/m^2, the “Renal excretion 0–24 h” value [3, 9] was 0.15% (0.13%) % dose and the Vss [3, 9] was 99.3 (32.6) L/m^2. The CL [3, 10] was 1.91 (0.73) L/h/m^2, the “Renal excretion 0–24 h” value [3, 10] was 0.22% (0.16%) % dose and the Vss [3, 10] was 114 (39) L/m^2. For the same molecule, the “γH2AX formation in hair bulbs” value (γH2AX) was “induced significant DNA damage”, the “Maximum tolerated dose (MTD)” value ([4]; daily for 5 days in 28-day cycles, iv over 1 h) was 60 mg/m^2/day and the “Objective response (RECIST)” value ([4]; daily schedule, 21 patients) was “No objective responses were observed on either schedule; also recorded: no patient on either schedule had an objective response”. For the same molecule, the Principal toxicity ([4]; in vivo) was “myelosuppression”, the “Drug in the unbound state (protein binding)” value [5] was “approximately 2%” and the “Maximum tolerated dose (MTD)” value ([6]; days 1, 8, 15 in 28-day cycles, iv over 3 h) was 90 mg/m^2. For the same molecule, the Principal toxicity ([6]; in vivo) was “myelosuppression” and the “Objective response (RECIST)” value ([6]; weekly schedule, 21 patients) was “No objective responses were observed on either schedule; also recorded: no patient on either schedule had an objective response”.
